Numbered stars: 1 amine (or outer) side, 2 acyl side, 3 side chain; on linkers, the order of the positions; unused ones are H or OH. Bridge positions count the residues as written; N and C are the ends. Square brackets hold non-standard residues; d marks the D form. Peptide text beside a SMILES is read from it. I, II: the chains in the order shown. * marks the point of attachment. ξ: configuration not given here. Naphthalene(2,7-(OC3H6CO)2) = O=C(CCCOc1ccc2ccc(OCCCC(=O)[*:2])cc2c1)[*:1]; X1 = COC(=O)CCCOc1ccc2ccc(OCCCC(=O)*)cc2c1; Thr(3ξ) = CC(O)[C@H](N)C(=O)O
What follows are compounds tested against T1, Human immunodeficiency virus type 1 protease (Human immunodeficiency virus 1, UniProt Q72874) (assay: The compound was tested for HIV-1 protease inhibitory activity against plasmid pET9c-PR expressing HIV-1 protease.).
`COC(=O)[C@@H](NC(=O)[C@H](CC(C)C)NC(=O)[C@@H](NC(=O)CCCOc1ccc2ccc(OCCCC(=O)N[C@H](C(=O)N[C@@H](CC(C)C)C(=O)N[C@H](C(=O)OC)C(C)C)C(C)C)cc2c1)C(C)C)C(C)C` showed an IC50 of 2 µM.
In the case of `COC(=O)[C@@H](NC(=O)[C@H](CC(C)C)NC(=O)[C@@H](NC(=O)CCCOc1cccc(OCCCC(=O)N[C@H](C(=O)N[C@@H](CC(C)C)C(=O)N[C@H](C(=O)OC)C(C)C)C(C)C)n1)C(C)C)C(C)C`, the IC50 is reported as 3 µM.
`CC[C@@H](C)[C@H](NC(=O)[C@@H](NC(=O)CCCOc1cccc(OCCCC(=O)N[C@H](C(=O)N[C@H](C(=O)N[C@H](C(=O)OC)C(C)C)[C@H](C)CC)C(C)O)n1)C(C)O)C(=O)N[C@H](C(=O)OC)C(C)C` (stereo not given in full) showed an IC50 of 4.2 µM.
`CC(C)C[C@H](NC(=O)[C@@H](NC(=O)CCCOc1ccc2ccc(OCCCC(=O)N[C@H](C(=O)N[C@@H](CC(C)C)C(=O)N[C@H](C(=O)O)C(C)C)C(C)O)cc2c1)C(C)O)C(=O)N[C@H](C(=O)O)C(C)C` (stereo not given in full) gave an IC50 of 10 µM.
Work on `COC(=O)[C@H](Cc1ccccc1)NC(=O)[C@H](CC(N)=O)NC(=O)[C@H](CC(C)C)NC(=O)[C@@H](NC(=O)CCCOc1ccc2ccc(OCCCC(=O)N[C@H](C(=O)N[C@@H](CC(C)C)C(=O)N[C@@H](CC(N)=O)C(=O)N[C@@H](Cc3ccccc3)C(=O)OC)C(C)O)cc2c1)C(C)O` (stereo not given in full) (I: [Thr(3ξ)]LNF-OMe / II: [Thr(3ξ)]LNF-OMe; linker I:N-II:N via Naphthalene(2,7-(OC3H6CO)2)) yielded an IC50 of 4.4 µM.
Compound `COC(=O)[C@H](CC(C)C)NC(=O)[C@H](CC(C)C)NC(=O)CNC(=O)CCCOc1cccc(OCCCC(=O)NCC(=O)N[C@@H](CC(C)C)C(=O)N[C@@H](CC(C)C)C(=O)OC)n1` has an IC50 of 16 µM.
`CC(C)C[C@H](NC(=O)[C@@H](NC(=O)CCCOc1cccc(OCCCC(=O)N[C@H](C(=O)N[C@@H](CC(C)C)C(=O)N[C@H](C(=O)O)C(C)C)C(C)O)n1)C(C)O)C(=O)N[C@H](C(=O)O)C(C)C` (stereo not given in full) showed an IC50 of 34 µM.
For `COC(=O)[C@H](Cc1ccccc1)NC(=O)[C@H](CC(N)=O)NC(=O)[C@H](CC(C)C)NC(=O)[C@@H](NC(=O)CCCOc1cccc(OCCCC(=O)N[C@H](C(=O)N[C@@H](CC(C)C)C(=O)N[C@@H](CC(N)=O)C(=O)N[C@@H](Cc2ccccc2)C(=O)OC)C(C)O)n1)C(C)O` (stereo not given in full), the IC50 was 10 µM.
`COC(=O)CCCOc1ccc2ccc(OCCCC(=O)N[C@H](C(=O)N[C@@H](CC(C)C)C(=O)N[C@H](C(=O)N[C@H](C(=O)OC)C(C)C)C(C)C)C(C)O)cc2c1` (stereo not given in full) (X1-[Thr(3ξ)]LVV-OMe) gave an IC50 of 10 µM.

What follows are compounds tested against T1, Human immunodeficiency virus type 1 protease (assay: Inhibition of plasmid pET9c-PR expressing HIV-1 protease (No inhibition)).
`COC(=O)CCCOc1ccc2ccc(OCCCC(=O)N[C@H](C(=O)N[C@@H](CC(C)C)C(=O)N[C@@H](Cc3ccc(O)cc3)C(=O)OC)C(C)O)cc2c1` (stereo not given in full) was tested, and the IC50 was “Not Active”.
`CC[C@H](C)[C@H](NC(=O)[C@H](CCC(N)=O)NC(=O)CCCOc1ccc2ccc(OCCCC(=O)N[C@@H](CCC(N)=O)C(=O)N[C@H](C(=O)N[C@H](C(=O)N[C@@H](CC(C)C)C(=O)OC)C(C)O)[C@@H](C)CC)cc2c1)C(=O)N[C@H](C(=O)N[C@@H](CC(C)C)C(=O)OC)C(C)O` (stereo partly drawn) (I: QI[Thr(3ξ)]L-OMe / II: QI[Thr(3ξ)]L-OMe; linker I:N-II:N via Naphthalene(2,7-(OC3H6CO)2)) was tested, and the IC50 was “Not Active”.
`COC(=O)[C@@H](NC(=O)[C@H](CC(C)C)NC(=O)[C@@H](NC(=O)CCCOc1ccc2ccc(OCCCC(=O)N[C@H](C(=O)N[C@@H](CC(C)C)C(=O)N[C@H](C(=O)OC)C(C)C)C(C)O)cc2c1)C(C)O)C(C)C` (stereo not given in full) was tested, and the IC50 was “Not Active”.
For `CC[C@H](C)[C@H](NC(=O)[C@H](CCC(N)=O)NC(=O)CCCOc1ccc2ccc(OCCCC(=O)OC)cc2c1)C(=O)N[C@H](C(=O)N[C@@H](CC(C)C)C(=O)OC)C(C)O` (stereo partly drawn) (X1-QI[Thr(3ξ)]L-OMe), the IC50 was “Not Active”.
In the case of `COC(=O)CCCOc1ccc2ccc(OCCCC(=O)N[C@H](C(=O)N[C@@H](CC(C)C)C(=O)N[C@H](C(=O)OC)C(C)C)C(C)C)cc2c1`, the IC50 is reported as “Not Active”.
In the case of `CC(C)C[C@H](NC(=O)[C@@H](NC(=O)CCCOc1ccc2ccc(OCCCC(=O)N[C@H](C(=O)N[C@@H](CC(C)C)C(=O)N[C@H](C(=O)OCc3ccccc3)C(C)C)C(C)O)cc2c1)C(C)O)C(=O)N[C@H](C(=O)OCc1ccccc1)C(C)C` (stereo not given in full), the IC50 is reported as “Not Active”.
With `CC[C@H](C)[C@H](NC(=O)[C@H](CCC(N)=O)NC(=O)CCCOc1cccc(OCCCC(=O)N[C@@H](CCC(N)=O)C(=O)N[C@H](C(=O)N[C@H](C(=O)N[C@@H](CC(C)C)C(=O)OC)C(C)O)[C@@H](C)CC)n1)C(=O)N[C@H](C(=O)N[C@@H](CC(C)C)C(=O)OC)C(C)O` (stereo not given in full) the IC50 was “Not Active”.
With `CC(C)C[C@H](NC(=O)[C@@H](NC(=O)CCCOc1cccc(OCCCC(=O)N[C@H](C(=O)N[C@@H](CC(C)C)C(=O)N[C@H](C(=O)O)C(C)C)C(C)O)c1)C(C)O)C(=O)N[C@H](C(=O)O)C(C)C` (stereo not given in full) the IC50 was “Not Active”.
In the case of `CC[C@@H](C)[C@H](NC(=O)[C@H](CCC(N)=O)NC(=O)CCCOc1ccc2ccc(OCCCC(=O)N[C@@H](CCC(N)=O)C(=O)N[C@H](C(=O)OC)[C@H](C)CC)cc2c1)C(=O)OC`, the IC50 is reported as “Not Active”.
In the case of `COC(=O)[C@H](Cc1ccc(O)cc1)NC(=O)[C@H](CC(C)C)NC(=O)[C@@H](NC(=O)CCCOc1ccc2ccc(OCCCC(=O)N[C@H](C(=O)N[C@@H](CC(C)C)C(=O)N[C@@H](Cc3ccc(O)cc3)C(=O)OC)C(C)O)cc2c1)C(C)O` (stereo not given in full), the IC50 is reported as “Not Active”.
With `COC(=O)[C@@H](NC(=O)[C@@H](NC(=O)[C@H](CC(C)C)NC(=O)[C@@H](NC(=O)CCCOc1ccc2ccc(OCCCC(=O)N[C@H](C(=O)N[C@@H](CC(C)C)C(=O)N[C@H](C(=O)N[C@H](C(=O)OC)C(C)C)C(C)C)[C@@H](C)O)cc2c1)[C@@H](C)O)C(C)C)C(C)C` (I: TLVV-OMe / II: TLVV-OMe; linker I:N-II:N via Naphthalene(2,7-(OC3H6CO)2)) the IC50 was “Not Active”.
In the case of `COC(=O)[C@@H](NC(=O)[C@H](CC(C)C)NC(=O)[C@@H](NC(=O)CCCOc1cccc(OCCCC(=O)N[C@H](C(=O)N[C@@H](CC(C)C)C(=O)N[C@H](C(=O)OC)C(C)C)C(C)C)c1)C(C)C)C(C)C`, the IC50 is reported as “Not Active”.
With `CC[C@@H](C)[C@H](NC(=O)[C@H](CCC(N)=O)NC(=O)CCCOc1cccc(OCCCC(=O)N[C@@H](CCC(N)=O)C(=O)N[C@H](C(=O)OC)[C@H](C)CC)c1)C(=O)OC` the IC50 was “Not Active”.
For `COC(=O)[C@@H](NC(=O)[C@@H](NC(=O)CCCOc1cccc(OCCCC(=O)N[C@H](C(=O)N[C@H](C(=O)OC)C(C)C)C(C)O)n1)C(C)O)C(C)C` (stereo not given in full), the IC50 was “Not Active”.

Each compound was assayed against Human immunodeficiency virus type 1 protease (Human immunodeficiency virus 1) (UniProt Q72874) (assay: The compound was tested for HIV-1 protease inhibitory activity against plasmid pET9c-PR expressing HIV-1 protease. activity is expressed as Kid value.).
How it was run: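 Dissociative (antidimer) inhibition was analysed by the Zhang kinetic method. Fluorogenic substrate was held at 5.2 μM ([S]0 ≪ Km, Km = 103 μM), with at least five HIV-1 protease (pET9c-PR) levels (2.37–11.8 nM) at several inhibitor concentrations. Runs were at pH 4.7 acetate buffer, 30 °C, fluorescence 340/490 nm. Kid was taken from regression fits of [E]0/√vi versus √vi.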
With `COC(=O)[C@@H](NC(=O)[C@H](CC(C)C)NC(=O)[C@@H](NC(=O)CCCOc1ccc2ccc(OCCCC(=O)N[C@H](C(=O)N[C@@H](CC(C)C)C(=O)N[C@H](C(=O)OC)C(C)C)C(C)C)cc2c1)C(C)C)C(C)C` the Kid was 0.56 µM.
`CC[C@@H](C)[C@H](NC(=O)[C@@H](NC(=O)CCCOc1cccc(OCCCC(=O)N[C@H](C(=O)N[C@H](C(=O)N[C@H](C(=O)OC)C(C)C)[C@H](C)CC)C(C)O)n1)C(C)O)C(=O)N[C@H](C(=O)OC)C(C)C` (stereo not given in full) was tested, and the Kid was 1.4 µM.
`COC(=O)[C@H](Cc1ccccc1)NC(=O)[C@H](CC(N)=O)NC(=O)[C@H](CC(C)C)NC(=O)[C@@H](NC(=O)CCCOc1ccc2ccc(OCCCC(=O)N[C@H](C(=O)N[C@@H](CC(C)C)C(=O)N[C@@H](CC(N)=O)C(=O)N[C@@H](Cc3ccccc3)C(=O)OC)C(C)O)cc2c1)C(C)O` (stereo not given in full) (I: [Thr(3ξ)]LNF-OMe / II: [Thr(3ξ)]LNF-OMe; linker I:N-II:N via Naphthalene(2,7-(OC3H6CO)2)) gave a Kid of 1 µM.
Compound `COC(=O)[C@H](CC(C)C)NC(=O)[C@H](CC(C)C)NC(=O)CNC(=O)CCCOc1cccc(OCCCC(=O)NCC(=O)N[C@@H](CC(C)C)C(=O)N[C@@H](CC(C)C)C(=O)OC)n1` has a Kid of 4.5 µM.

What follows are compounds tested against Human immunodeficiency virus type 1 protease (Human immunodeficiency virus 1) (UniProt Q72874) (assay: The compound was tested for HIV-1 protease inhibitory activity against plasmid pET9c-PR expressing HIV-1 protease at 4.5 uM).
How it was run: (§1)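 Recombinant HIV-1 protease (expressed from pET9c-PR), 7.5 nM final, prediluted in buffer with 1 mg/mL BSA. Inhibitor was mixed with fluorogenic substrate (5.2 μM final) and the reaction started with enzyme. Fluorescence rise at 490 nm (excitation 340 nm) was followed for 5 min at 30 °C.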
`COC(=O)CCCOc1ccc2ccc(OCCCC(=O)N[C@H](C(=O)N[C@@H](CC(C)C)C(=O)N[C@H](C(=O)OC)C(C)C)C(C)O)cc2c1` (stereo not given in full) gave an inhibition of 30%.

Each compound was assayed against Human immunodeficiency virus type 1 protease (Human immunodeficiency virus 1) (UniProt Q72874) (assay: The compound was tested for HIV-1 protease inhibitory activity against plasmid pET9c-PR expressing HIV-1 protease at 6.7 uM).
How it was run: as §1
For `COC(=O)[C@@H](NC(=O)[C@H](CC(C)C)NC(=O)[C@@H](NC(=O)CCCOc1cccc(OCCCC(=O)N[C@H](C(=O)N[C@@H](CC(C)C)C(=O)N[C@H](C(=O)OC)C(C)C)C(C)O)n1)C(C)O)C(C)C` (stereo not given in full), the inhibition was 30%.

These compounds were tested against Human immunodeficiency virus type 1 protease (Human immunodeficiency virus 1) (UniProt Q72874) (assay: The compound was tested for HIV-1 protease inhibitory activity against plasmid pET9c-PR expressing HIV-1 protease at 7 uM).
How it was run: as §1
Work on `COC(=O)CCCOc1ccc2ccc(OCCCC(=O)N[C@H](C(=O)N[C@@H](CC(C)C)C(=O)N[C@@H](CC(N)=O)C(=O)N[C@@H](Cc3ccccc3)C(=O)OC)C(C)O)cc2c1` (stereo not given in full) (X1-[Thr(3ξ)]LNF-OMe) yielded an inhibition of 30%.

From ChEMBL document CHEMBL1132192, “Design, synthesis, and evaluation of conformationally constrained tongs, new inhibitors of HIV-1 protease dimerization” (J Med Chem, 1999)
